Data from ChEMBL document CHEMBL3779858, “Design, synthesis and Structure-activity relationship studies of new thiazole-based free fatty acid receptor 1 agonists for the treatment of type 2 diabetes” (Eur J Med Chem, 2016).
The source made the active and inactive calls. The calls are words filed in the database; no cut-off is given here.

System: Mus musculus
Assay: Toxicity in overnight fasted ICR mouse assessed as hypoglycemic effect at 60 mg/kg, po after 30 to 120 mins […]
Assay type: organism-based
Details: in vivo
How it was run: (§1)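 Fasting hypoglycemia test without a glucose load: male ICR mice, 10 weeks old, fasted overnight, 3 groups of n = 6. Single oral dose of 60 mg/kg test compound, 15 mg/kg glibenclamide or 0.5% CMC-Na vehicle. Tail-vein blood glucose measured by test strip at 0, 30, 60, 90, 120 and 180 min. Mean ± SEM.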

SMILES | Activity
Cc1nc(-c2ccc(F)cc2)sc1COc1ccc2c(c1)OCC2CC(=O)O (stereo not drawn) | Non-toxic

System: Mus musculus
Assay: Toxicity in overnight fasted ICR mouse assessed as hypoglycemic effect at 15 mg/kg, po after 30 to 120 mins […]
Assay type: organism-based
Details: in vivo
How it was run: as §1

SMILES | Activity
COc1ccc(Cl)cc1C(=O)NCCc1ccc(S(=O)(=O)NC(=O)NC2CCCCC2)cc1 [GLYBURIDE] | Toxic

System: Mus musculus
Assay: Hepatotoxicity in ICR mouse assessed as aspartate aminotransferase levels in serum at 20 mg/kg qd administered through oral gavage for 30 days (reference value: 133.1 +/- 13.1 IU/L)
Assay type: toxicity, organism-based
Details: in vivo, 720 h

SMILES | Activity
Cc1cc(OCCCS(C)(=O)=O)cc(C)c1-c1cccc(COc2ccc3c(c2)OC[C@H]3CC(=O)O)c1 [FASIGLIFAM] | 181.1 IU/L

System: Mus musculus
Assay: Antidiabetic activity in overnight fasted ICR mouse assessed as decrease in blood glucose level at 60 mg/kg, po administered 30 mins prior to glucose challenge measured after 60 mins by OGTT method
Assay type: functional, organism-based
Details: not given
How it was run: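 Dose–response OGTT in male ICR mice, 10 weeks old, fasted 12 h, 5 groups of n = 6. Oral doses of 10, 30 or 60 mg/kg, or reference at 20 mg/kg, in 0.5% CMC-Na. Glucose (30%, 3 g/kg) given orally 30 min after dosing. Tail-blood glucose read by test strip at -30, 0, 15, 30, 45, 60 and 120 min. Mean ± SEM.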

SMILES | Activity
Cc1nc(-c2ccc(F)cc2)sc1COc1ccc2c(c1)OCC2CC(=O)O (stereo not drawn) | Active

System: Mus musculus
Assay: Hepatotoxicity in ICR mouse assessed as alanine aminotransferase levels in serum at 30 mg/kg qd administered through oral gavage for 30 days (reference value: 35 +/- 4.3 IU/L)
Assay type: toxicity, organism-based
Details: in vivo, 720 h

SMILES | Activity
Cc1nc(-c2ccc(F)cc2)sc1COc1ccc2c(c1)OCC2CC(=O)O (stereo not drawn) | 37.5 IU/L

System: Mus musculus
Assay: Hepatotoxicity in ICR mouse assessed as total bilirubin levels in serum at 20 mg/kg qd administered through oral gavage for 30 days (reference value: 4.1 +/- 0.4 IU/L)
Assay type: toxicity, organism-based
Details: in vivo, 720 h

SMILES | Activity
Cc1cc(OCCCS(C)(=O)=O)cc(C)c1-c1cccc(COc2ccc3c(c2)OC[C@H]3CC(=O)O)c1 [FASIGLIFAM] | 4 IU/L

System: Mus musculus
Assay: Antihyperglycemic activity in overnight fasted STZ-induced type 2 dibetic C57BL/6 mouse assessed as decrease in blood glucose level at 30 mg/kg, po administered 30 mins prior to glucose challenge measured after 15 to 120 mins by OGTT method
Assay type: functional, organism-based
Details: not given
How it was run: (§2)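 Male C57BL/6 mice fed a 45%-fat diet for 4 weeks, given STZ i.p. (80 mg/kg), then high-fat diet for 4 more weeks. Fasting glucose of 11.1 mmol/L or higher taken as diabetic. After a 12 h fast, n = 6 per group, with a normal-mouse control group. Oral dose in 0.5% CMC-Na, then oral glucose (20%, 2 g/kg) 30 min later. Strip glucose at -30 to 120 min.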

SMILES | Activity
Cc1nc(-c2ccc(F)cc2)sc1COc1ccc2c(c1)OCC2CC(=O)O (stereo not drawn) | Active

Target: T1, Free fatty acid receptor 1 (Homo sapiens, UniProt O14842)
T1 sequence (O14842 whole entry): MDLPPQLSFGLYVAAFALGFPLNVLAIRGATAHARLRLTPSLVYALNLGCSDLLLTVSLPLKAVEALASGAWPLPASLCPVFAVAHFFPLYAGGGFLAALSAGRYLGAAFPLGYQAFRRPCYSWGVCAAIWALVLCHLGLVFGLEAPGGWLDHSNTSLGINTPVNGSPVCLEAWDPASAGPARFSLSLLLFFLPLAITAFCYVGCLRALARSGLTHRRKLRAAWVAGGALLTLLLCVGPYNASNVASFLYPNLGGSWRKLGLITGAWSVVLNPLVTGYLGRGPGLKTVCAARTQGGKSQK
Assay: Agonist activity at human FFA1 receptor expressed in CHO cells assessed as Ca2+ influx by FLIPR assay
Assay type: functional, cell-based
Details: not given
How it was run: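 Ca2+ flux assay in CHO cells stably expressing human FFA1: seeded at 15K/well and grown 16 h, then Fluo 4-AM loaded 1 h at 37 °C with probenecid and fatty acid-free BSA. Compounds tested at various concentrations. Response normalized to vehicle (0%) and 10 µM γ-linolenic acid (100%). EC50 from concentration–response fitting, mean of three determinations.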

SMILES | EC50
Cc1nc(-c2cccc(F)c2)sc1COc1ccc2c(c1)OCC2CC(=O)O (stereo not drawn) | 64.8 nM
COc1ccc(-c2nc(C)c(COc3ccc4c(c3)OCC4CC(=O)O)s2)cc1 (stereo not drawn) | 123 nM
Cc1ccc(-c2nc(C)c(COc3ccc4c(c3)OCC4CC(=O)O)s2)cc1 (stereo not drawn) | 73.5 nM
Cc1nc(-c2ccc(C(F)(F)F)cc2)sc1COc1ccc2c(c1)OCC2CC(=O)O (stereo not drawn) | 96.7 nM
Cc1nc(-c2ccsc2)sc1COc1ccc2c(c1)OCC2CC(=O)O (stereo not drawn) | 68.5 nM

Next, values leading:

EC50 | SMILES
48.7 nM | Cc1nc(-c2ccc(F)cc2)sc1COc1ccc2c(c1)OCC2CC(=O)O (stereo not drawn)
119 nM | Cc1cccc(-c2nc(C)c(COc3ccc4c(c3)OCC4CC(=O)O)s2)c1 (stereo not drawn)
138 nM | Cc1nc(-c2cccc(Cl)c2)sc1COc1ccc2c(c1)OCC2CC(=O)O (stereo not drawn)
85.6 nM | Cc1nc(-c2ccc(Cl)cc2)sc1COc1ccc2c(c1)OCC2CC(=O)O (stereo not drawn)

Target: T1, Free fatty acid receptor 1
Assay: Agonist activity at human FFA1 receptor expressed in CHO cells assessed as Ca2+ influx at 100 nM by FLIPR assay
Assay type: functional, cell-based
Details: not given
How it was run: (§3)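 Human FFA1 stably expressed in CHO cells, seeded at 15K/well and grown 16 h at 37 °C, 5% CO2. Cells loaded 1 h at 37 °C with Fluo 4-AM (2.5 µg/mL), 2.5 mmol/L probenecid and 0.1% fatty acid-free BSA. Single screening concentration as listed. Ca2+ flux read on FLIPR Tetra and expressed as % of the 10 µM γ-linolenic acid response after vehicle subtraction. Mean of three independent experiments.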

SMILES | Activity
Cc1nc(-c2cccc(F)c2)sc1COc1ccc2c(c1)OCC2CC(=O)O (stereo not drawn) | 56.9%
COc1cc(OC)cc(-c2nc(C)c(COc3ccc4c(c3)OCC4CC(=O)O)s2)c1 (stereo not drawn) | 17.5%
O=C(O)CC1COc2cc(OCc3nnc(-c4ccccc4)o3)ccc21 (stereo not drawn) | 1.54%
Cc1nc(-c2ccccc2C(F)(F)F)sc1COc1ccc2c(c1)OCC2CC(=O)O (stereo not drawn) | 7.76%
O=C(O)CC1COc2cc(OCc3csc(-c4ccccc4)n3)ccc21 (stereo not drawn) | 0.15%
COc1ccc(-c2nc(C)c(COc3ccc4c(c3)OCC4CC(=O)O)s2)cc1 (stereo not drawn) | 46.8%
Cc1ccc(-c2nc(C)c(COc3ccc4c(c3)OCC4CC(=O)O)s2)cc1 (stereo not drawn) | 54.9%
Cc1nc(-c2ccc(C(F)(F)F)cc2)sc1COc1ccc2c(c1)OCC2CC(=O)O (stereo not drawn) | 50.4%
Cc1nc(-c2ccsc2)sc1COc1ccc2c(c1)OCC2CC(=O)O (stereo not drawn) | 56.5%

The next lines start with the values.

Activity | SMILES
61.6% | Cc1nc(-c2ccc(F)cc2)sc1COc1ccc2c(c1)OCC2CC(=O)O (stereo not drawn)
47.2% | Cc1cccc(-c2nc(C)c(COc3ccc4c(c3)OCC4CC(=O)O)s2)c1 (stereo not drawn)
0.98% | Cc1cc(COc2ccc3c(c2)OCC3CC(=O)O)nn1-c1ccccc1 (stereo not drawn)
43% | Cc1nc(-c2cccc(Cl)c2)sc1COc1ccc2c(c1)OCC2CC(=O)O (stereo not drawn)
53.4% | Cc1nc(-c2ccc(Cl)cc2)sc1COc1ccc2c(c1)OCC2CC(=O)O (stereo not drawn)

System: Mus musculus
Assay: Hepatotoxicity in ICR mouse assessed as alanine aminotransferase levels in serum at 20 mg/kg qd administered through oral gavage for 30 days (reference value: 35 +/- 4.3 IU/L)
Assay type: toxicity, organism-based
Details: in vivo, 720 h

SMILES | Activity
Cc1cc(OCCCS(C)(=O)=O)cc(C)c1-c1cccc(COc2ccc3c(c2)OC[C@H]3CC(=O)O)c1 [FASIGLIFAM] | 48.3 IU/L

System: Mus musculus
Assay: Antidiabetic activity in overnight fasted ICR mouse assessed as decrease in blood glucose level at 20 mg/kg, po administered 30 mins prior to glucose challenge measured after 15 to 120 mins by OGTT method
Assay type: functional, organism-based
Details: not given
How it was run: (§4)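 Male ICR mice, 10 weeks old, 18-22 g, fasted overnight (12 h), n = 6 per group. Single oral dose in 0.5% CMC-Na vehicle (10 mL/kg), […] for the reference compound (20 mg/kg) and for the test compounds. Oral glucose load (30%, 3 g/kg) given 30 min later. Tail blood glucose measured by test strip at -30, 0, 15, 30, 45, 60 and 120 min. AUC0-2h also derived. Mean ± SEM.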

SMILES | Activity
Cc1cc(OCCCS(C)(=O)=O)cc(C)c1-c1cccc(COc2ccc3c(c2)OC[C@H]3CC(=O)O)c1 [FASIGLIFAM] | Active

System: Mus musculus
Assay: Hepatotoxicity in ICR mouse assessed as aspartate aminotransferase levels in serum at 30 mg/kg qd administered through oral gavage for 30 days (reference value: 133.1 +/- 13.1 IU/L)
Assay type: toxicity, organism-based
Details: in vivo, 720 h

SMILES | Activity
Cc1nc(-c2ccc(F)cc2)sc1COc1ccc2c(c1)OCC2CC(=O)O (stereo not drawn) | 141.8 IU/L

System: Mus musculus
Assay: Antihyperglycemic activity in overnight fasted STZ-induced type 2 dibetic C57BL/6 mouse assessed as decrease in blood glucose level at 20 mg/kg, po administered 30 mins prior to glucose challenge measured after 15 to 120 mins by OGTT method
Assay type: functional, organism-based
Details: not given
How it was run: as §2

SMILES | Activity
Cc1cc(OCCCS(C)(=O)=O)cc(C)c1-c1cccc(COc2ccc3c(c2)OC[C@H]3CC(=O)O)c1 [FASIGLIFAM] | Active

System: Mus musculus
Assay: Antidiabetic activity in overnight fasted ICR mouse assessed as decrease in blood glucose level at […], po administered 30 mins prior to glucose challenge measured after 15 to 120 mins by OGTT method
Assay type: functional, organism-based
Details: 38 umol/kg
How it was run: as §4

SMILES | Activity
Cc1nc(-c2cccc(F)c2)sc1COc1ccc2c(c1)OCC2CC(=O)O (stereo not drawn) | Active
Cc1nc(-c2ccc(F)cc2)sc1COc1ccc2c(c1)OCC2CC(=O)O (stereo not drawn) | Active
Cc1nc(-c2ccc(Cl)cc2)sc1COc1ccc2c(c1)OCC2CC(=O)O (stereo not drawn) | Active
Cc1ccc(-c2nc(C)c(COc3ccc4c(c3)OCC4CC(=O)O)s2)cc1 (stereo not drawn) | Active
Cc1nc(-c2ccsc2)sc1COc1ccc2c(c1)OCC2CC(=O)O (stereo not drawn) | Active

System: Mus musculus
Assay: Hepatotoxicity in ICR mouse assessed as total bilirubin levels in serum at 30 mg/kg qd administered through oral gavage for 30 days (reference value: 4.1 +/- 0.4 IU/L)
Assay type: toxicity, organism-based
Details: in vivo, 720 h

SMILES | Activity
Cc1nc(-c2ccc(F)cc2)sc1COc1ccc2c(c1)OCC2CC(=O)O (stereo not drawn) | 4 IU/L

Target: T1, Free fatty acid receptor 1
Assay: Agonist activity at human FFA1 receptor expressed in CHO cells assessed as Ca2+ influx at 300 nM by FLIPR assay
Assay type: functional, cell-based
Details: not given
How it was run: as §3

Activity | SMILES
6.31% | O=C(O)CC1COc2cc(OCc3nnc(-c4ccccc4)o3)ccc21 (stereo not drawn)
1.23% | Cc1cc(COc2ccc3c(c2)OCC3CC(=O)O)nn1-c1ccccc1 (stereo not drawn)
5.67% | O=C(O)CC1COc2cc(OCc3csc(-c4ccccc4)n3)ccc21 (stereo not drawn)

System: Mus musculus
Assay: Antidiabetic activity in overnight fasted po dosed ICR mouse assessed as decrease in blood glucose level administered 30 mins prior to glucose challenge measured after 15 to 120 mins by OGTT method
Assay type: functional, organism-based
Details: not given
How it was run: as §4

SMILES | Activity
Cc1nc(-c2ccc(F)cc2)sc1COc1ccc2c(c1)OCC2CC(=O)O (stereo not drawn) | Dose-dependent effect

System: Mus musculus
Assay: Antidiabetic activity in overnight fasted ICR mouse assessed as decrease in plasma glucose AUC at […], po administered 30 mins prior to glucose challenge measured after 15 to 120 mins by OGTT method
Assay type: functional, organism-based
Details: not given
How it was run: as §4

SMILES | Activity
Cc1nc(-c2cccc(F)c2)sc1COc1ccc2c(c1)OCC2CC(=O)O (stereo not drawn) | Active
Cc1nc(-c2ccc(F)cc2)sc1COc1ccc2c(c1)OCC2CC(=O)O (stereo not drawn) | Active
Cc1nc(-c2ccc(Cl)cc2)sc1COc1ccc2c(c1)OCC2CC(=O)O (stereo not drawn) | Active
Cc1ccc(-c2nc(C)c(COc3ccc4c(c3)OCC4CC(=O)O)s2)cc1 (stereo not drawn) | Active
